LMPTP block: LMPTP (human) inhibition; AID 651560; 360,000 compounds, 0.22% hits; recombinant LMPTP-A, OMFP fluorogenic substrate, fluorescence intensity; P24666; inhibition, % at 20 µM;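 active means compounds that cut the enzyme signal by at least half of the control window in the single-dose screen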
Target sequence (P24666 whole entry, looked up): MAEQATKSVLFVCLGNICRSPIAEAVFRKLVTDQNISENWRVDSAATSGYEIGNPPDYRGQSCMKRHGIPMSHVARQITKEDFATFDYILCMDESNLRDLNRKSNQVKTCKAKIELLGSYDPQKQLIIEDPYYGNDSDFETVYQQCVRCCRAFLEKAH
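Test system: LMPTP-A phosphatase enzyme. Amount: LMPTP-A at 0.625 nM final in the reaction. Reagent: OMFP substrate, 400 µM final. Times: 50 min at room temperature. Signal: endpoint fluorescence intensity from OMFP dephosphorylation. Read-out basis: % inhibition. Benchmarks: no-enzyme and uninhibited controls.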
Scp1 inh: inhibitors of human Scp-1 phosphatase; Q9GZU7; Recombinant Scp1, phosphopeptide, malachite green phosphate absorbance; inhibition, % at 20 µM; 340,000 compounds, 0.88% hits;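 active means inhibition above about 50% at 20 µM, limit read from the data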
Target sequence (Q9GZU7 76-261 limits assumed): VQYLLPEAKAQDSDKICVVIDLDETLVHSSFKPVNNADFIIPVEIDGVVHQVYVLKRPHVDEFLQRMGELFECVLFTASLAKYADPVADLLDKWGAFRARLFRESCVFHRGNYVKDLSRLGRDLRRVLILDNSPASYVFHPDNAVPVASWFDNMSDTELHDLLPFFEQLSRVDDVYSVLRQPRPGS
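Test system: SCP-1 phosphatase catalytic domain, residues 76-261; measured by: colorimetric phosphate reagent with accelerator and stabiliser, absorbance at 630 nm; timing: enzyme reaction 45 min at room temperature, colour 5 min, stabilisation 30 min; also added: Phosphorylated 17-residue peptide substrate; compound dosing: one concentration, 20 µM, with 1.0% DMSO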
STEP inh: blocks human striatal-enriched tyrosine phosphatase; P54829; recombinant STEP, OMFP fluorogenic substrate, fluorescence; inhibition, % at 20 µM; AID 588621; 360,000 compounds, 0.25% hits;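 active means inhibition at 20 µM, scaled per plate between control wells, above about 37%, limit read from the data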
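Also added – OMFP at 25 µM · Test system – STEP tyrosine phosphatase · Technique – FITC-channel fluorescence of OMFP product · Schedule – 20 min at room temperature, dark · Evaluation – control-normalized % inhibition with plate pattern correction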
Rpn11 block: Rpn11 (human) deubiquitinase inhibition; human 26S proteasome, Ub4-pepOG fluorescence polarization; 20S core pre-blocked with epoxomicin; inhibition, % at 20 µM; 360,000 compounds, 0.59% hits; AID 588493;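 active means inhibition at 20 µM, scaled to each plate's controls, above about 33%, limit read from the data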
Target sequence (O00487 whole entry, looked up): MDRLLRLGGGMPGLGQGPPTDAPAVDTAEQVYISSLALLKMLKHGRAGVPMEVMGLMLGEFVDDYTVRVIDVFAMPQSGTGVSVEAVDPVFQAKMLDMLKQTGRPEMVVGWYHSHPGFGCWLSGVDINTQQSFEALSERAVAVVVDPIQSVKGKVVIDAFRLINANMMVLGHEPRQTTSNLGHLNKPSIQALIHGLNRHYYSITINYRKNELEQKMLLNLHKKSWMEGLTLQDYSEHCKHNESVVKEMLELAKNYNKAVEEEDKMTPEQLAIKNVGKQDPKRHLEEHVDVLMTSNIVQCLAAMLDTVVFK
DNMT1 block: blocks human DNA methyltransferase DNMT1; DNMT1 molecular beacon, Hinp1I cleavage, fluorescence; inhibition (reported as % activation of signal), % at 10 µM; 360,000 compounds, 0.83% hits; in the data active means inhibition above about 50%
Scp-1 conf: Scp-1 (human) inhibition, single-dose confirmed; shares compounds with Scp1 inh; recombinant SCP-1 catalytic domain, phosphate release, malachite green absorbance; inhibition, % at 20 µM; 2,500 compounds, 61% hits; AID 540281
MG interference: colorimetric interference in Scp-1 counter-screen; shares compounds with Scp1 inh; Colorimetric interference counterscreen, malachite green absorbance 630 nm; apparent inhibition (interference), % at 20 µM; 2,500 tested, under 10 active; AID 540313;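 further: compounds added after enzyme reaction finished so only phosphate colour detection is probed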
Scp1 DSF: binds human Scp-1, shifting its melting temperature; 1,500 compounds, 25% hits; shares compounds with Scp1 inh; thermal shift relative to vanadate control, % at 40 µM; AID 540329; Recombinant SCP1, Sypro Orange thermal shift Tm;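 active means substances whose mean melting-temperature shift, as a percentage of the reference inhibitor's shift, reaches about 5.3%, limit read from the data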
Hits are given with their value; . = inactive; / = no result shown. Sampled rows, rich in hits. Any-hit rate of the full collection: about 2%.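 How the source made its calls, unless noted: active means inhibition of at least 30% at 20 µM; inactive means the rest.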

SMILES | LMPTP block | Scp1 inh | STEP inh | Rpn11 block | DNMT1 block | Scp-1 conf | MG interference | others
N#Cc1ccc(CN2CCN(C(=O)CCNS(=O)(=O)c3ccc(F)c(Cl)c3)CC2)cc1 | . | . | . | . | . | / | /
Cc1cccc(CN(CC(=O)N/N=C/c2ccco2)S(=O)(=O)c2ccc(Cl)cc2)c1 | . | 58.0 | . | . | . | 48.1 | . | Scp1 DSF=.
Cc1ccc(NC2CCCN(C(=O)CCc3scnc3C)C2)cc1C (stereo unspecified) | . | 55 | . | . | . | . | .
CC1(C)CC(=O)C(N=Nc2ccc(F)cc2)=C(O)C1 | . | . | . | . | . | / | /
COc1ccc(C2CC(c3ccccc3)=NN2C(=O)COC(=O)c2cnc(Cl)c(Cl)c2)cc1 (stereo unspecified) | . | . | . | . | . | / | /
COc1ccc(/C=C2\C(=O)NCC(=O)N2C)cc1 | . | 89 | . | . | . | . | .
CCn1c(=O)cc(OCC(=O)NCc2ccco2)c2ccccc21 | . | 57 | . | . | . | . | .
COc1ccc(Cl)cc1NC(=O)CSc1nnc(-c2ccco2)o1 | . | . | . | . | . | / | /
C[N+]1(C2CCC3CCCC2C3O)CCCCC1 (stereo unspecified) | . | 96 | . | . | . | 78 | . | Scp1 DSF=.
Cc1sc2ncnc(SCC(=O)Nc3ncccc3O)c2c1C | . | 59 | . | . | . | 72 | . | Scp1 DSF=9.8
CC(C)=CCC[C@H](C)C[C@@H]1Cc2[nH][nH]c(=O)c2[C@H](c2ccc(F)cc2)O1 | . | / | / | / | / | / | /
N#CC1=C(SCC(=O)Nc2ccc(C(=O)O)cc2)NC(=O)CC1c1ccco1 (stereo unspecified) | . | 52 | . | . | . | 46 | . | Scp1 DSF=.
COc1cc(/C=C2\SC(=S)N(CCCCC(=O)O)C2=O)ccc1OS(=O)(=O)c1ccc(C)cc1 | . | 51 | . | . | . | 48 | . | Scp1 DSF=15
Cc1nc(NC(=O)COC(=O)C2CC2C)c(Cl)cc1Cl (stereo unspecified) | . | 51 | . | . | . | . | .
O=C(O)CCC(C(=O)O)N1C(=O)C2C3CCC(C3)C2C1=O (stereo unspecified) | . | / | . | . | . | / | /
CC(C)NC(=O)C1CC(=O)N(CCc2ccc(F)cc2)C1 (stereo unspecified) | . | / | . | . | . | / | /
Cc1noc(C)c1NC(=O)N(C)C[C@H]1Oc2ccc(NC(=O)Nc3ccccc3)cc2C(=O)N([C@H](C)CO)C[C@@H]1C | . | 65 | . | . | . | . | .
Oc1c(C=NCc2ccccc2)sc2ccccc12 | . | . | . | . | . | / | /
COc1ccc(CCn2c(C(C)C)nc3c(c(=O)c4ccccc4n3C)c2=O)cc1 | . | 59 | . | . | . | . | .
COc1cccc(C(=O)OCC(=O)Nc2sc3c(c2C(N)=O)CCC3)c1O | . | 62 | . | . | . | 72 | . | Scp1 DSF=9.7
Cc1nnc(SCC2=C(C(=O)O)N3C(=O)C(NC(=O)Cn4nc(C(F)F)cc4C)C3SC2)s1 (stereo unspecified) | . | 70 | . | . | . | 52 | . | Scp1 DSF=.
O=C(O)c1ccc2c(=O)n3c(nc2c1)/C(=C/c1ccc(Cl)c(Cl)c1)CC3 | . | 55.0 | . | . | . | . | .
C[n+]1cnc(-c2ccccc2)cc1-c1ccccc1 | . | 100.8 | . | . | . | 85.8 | . | Scp1 DSF=.
CCN(CC)C(=O)C1=C(C)N(Cc2ccc(OC)cc2)C(=O)C(CC(=O)NCCc2ccccn2)C1 (stereo unspecified) | . | / | . | . | . | / | /
CCCCN(C(=O)c1cnccn1)c1c(N)n(CCC)c(=O)[nH]c1=O | . | 99 | . | . | . | . | .
SMILES | LMPTP block | Scp1 inh | STEP inh | Rpn11 block | DNMT1 block | Scp-1 conf | MG interference | others
O=C(/C=C/c1ccc(Cl)c([N+](=O)[O-])c1)Nc1ccc(NC(=O)c2ccco2)cc1 | . | . | . | . | . | / | /
Cc1c(Cc2ccccc2)c(=O)oc2c(C)c(OCC(=O)Nc3ccc(C#N)cc3)ccc12 | . | . | . | . | . | / | /
CCn1c(=O)c(=O)[nH]c2cc(C(=O)NCc3ccc(F)cc3)ccc21 | . | . | . | . | . | . | .
Cc1onc(-c2c(F)cccc2Cl)c1C(=O)NCCN1CCNC1=O | . | . | . | . | . | . | .
CCNC(=O)C1CCCN(C(=O)c2cccc(C#N)c2)CC1 (stereo unspecified) | . | / | . | . | . | / | /
O=C(COC(=O)CCS(=O)(=O)c1ccccc1)NC(=O)c1ccc(OC(F)F)cc1 | . | . | . | . | . | / | /
O=C(Nc1ccc2c(c1)C(=O)NC2=O)c1cccc(C(F)(F)F)c1 | . | 88 | . | . | . | 53 | . | Scp1 DSF=.
Cc1cc2c(SCC(=O)Nc3cccc(O)c3)ncnc2s1 | . | 70 | . | . | 70 | 59 | . | Scp1 DSF=13
COc1ccc(-c2nc3ccc(C)cn3c2Cc2ccccc2)cc1OC | . | / | . | . | . | / | /
C=CCNC(=O)COC(=O)c1c2c(nc3ccccc13)CCC2 | . | 66 | . | . | . | 65 | . | Scp1 DSF=9.5
CCOc1ccc(Cl)cc1/C=N/NC(=O)c1ccccc1 | . | . | . | . | . | / | /
COc1ccccc1CN(Cc1cc2cc(C)ccc2[nH]c1=O)Cc1nnnn1Cc1ccco1 | . | . | . | . | . | / | /
O=C(CSc1nncn1-c1ccccc1)Nc1ccc(F)cc1F | . | . | . | . | . | / | /
CC1CC2C3CCC4=CC(=O)CCC4(C)C3CCC2(C)C1(O)C(=O)CO (stereo unspecified) | . | 59 | . | . | . | . | .
CCCN(C(=O)CSc1nnc(-c2ccc3c(c2)OCO3)o1)C1CCS(=O)(=O)C1 (stereo unspecified) | . | / | . | . | . | / | /
CC1CCc2c(sc(NC(=O)C3c4ccccc4Oc4ccccc43)c2C(N)=O)C1 (stereo unspecified) | . | . | . | . | . | / | /
CCOC(=O)c1ccc(N2CCCCC2)c(NS(=O)(=O)c2ccc(C)cc2)c1 | . | . | . | . | . | / | /
CCN1C(=O)c2ccccc2Sc2ccc(C(=O)O)cc21 | . | . | . | . | . | / | /
CCCCC(=O)Nc1ccc(Cl)cn1 | . | . | . | . | . | / | /
O=C(C[n+]1cc(-c2ccc(Cl)cc2)n2c1CCC2)Nc1nc(-c2ccc(F)cc2)cs1 | . | . | . | . | . | / | /

High-throughput results from PubChem BioAssay.
